Reference: ChEMBL document CHEMBL1148220, “Antineoplastic agents. 529. Isolation and structure of nootkastatins 1 and 2 from the Alaskan yellow cedar Chamaecyparis nootkatensis” (2004)
In brackets after ≈: the same amount, converted by molar mass. Activity calls are given as the source filed them. No cut-off for these calls is given here.

Tests used:
Streptococcus pyogenes = experiment: Antimicrobial activity against penicillin-resistant Streptococcus pyogenes after 24 hrs by broth microdilution assay in presence of 25% human serum; format: functional
In short: (§1)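 Bacterial NCCLS broth microdilution run in medium with 25% heat-inactivated, filter-sterilized normal human serum. Compounds were taken up in sterile DMSO and diluted in medium immediately before use. MIC was the lowest concentration with no visible growth (optically clear). Assays were repeated on separate days.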

Nakaseomyces glabratus = experiment: Antimicrobial activity against Candida glabrata after 48 hrs by broth microdilution assay in presence of 25% human serum; format: functional
In short: (§2)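 For yeasts, NCCLS broth microdilution was run in medium supplemented with 25% heat-inactivated, filter-sterilized normal human serum. Compounds were reconstituted in sterile DMSO and diluted in medium just before the assay. MIC was the lowest concentration giving optically clear wells.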

Enterococcus faecalis [1] = experiment: Antimicrobial activity against Enterococcus faecalis ATCC 29212 after 24 hrs by broth microdilution assay in presence of 25% human serum; format: functional; settings: ATCC 29212, 24 h
In short: as §1, with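 “Bacteria were tested by NCCLS” for “Bacterial NCCLS”, “microdilution” for “microdilution run”, “medium containing” for “medium with”, “were dissolved” for “were taken up”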

Candida albicans [2] = experiment: Antimicrobial activity against Candida albicans ATCC 90028 after 48 hrs by broth microdilution assay in presence of 25% human serum; format: functional; settings: ATCC 90028, 48 h; in short: as §2
SF-268 = experiment: Cytotoxicity against human SF268 cells after 48 hrs by SRB assay; format: functional; settings: SF-268, 48 h
Staphylococcus aureus [3] = experiment: Antimicrobial activity against Staphylococcus aureus ATCC 29213 after 24 hrs by broth microdilution assay in presence of 25% human serum; format: functional; settings: ATCC 29213, 24 h
In short: as §1, with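 “Bacteria were tested by NCCLS” for “Bacterial NCCLS”, “microdilution” for “microdilution run”, “medium containing” for “medium with”, “were dissolved” for “were taken up”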

Micrococcus luteus [4] = experiment: Antimicrobial activity against Micrococcus luteus Presque Isle 456 after 24 hrs by broth microdilution assay; format: functional
In short: (§3)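 Bacterial MICs were determined by NCCLS broth microdilution. Compounds were dissolved in a small volume of sterile DMSO and diluted in the appropriate medium just before testing. MIC was the lowest concentration giving no visible growth (optically clear). Assays were repeated on separate days.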

Cryptococcus neoformans [5] = experiment: Antimicrobial activity against fluconazole-resistant Cryptococcus neoformans after 48 hrs by broth microdilution assay in presence of 25% human serum; format: functional
NCI-H460 = experiment: Cytotoxicity against human NCI-H460 cells after 48 hrs by SRB assay; format: functional; settings: NCI-H460, 48 h
Neisseria gonorrhoeae [6] = experiment: Antimicrobial activity against Neisseria gonorrhoeae ATCC 49226 after 24 hrs by broth microdilution assay in presence of 25% human serum; format: functional; settings: ATCC 49226, 24 h
In short: as §1, with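 “Bacteria were tested by NCCLS” for “Bacterial NCCLS”, “microdilution” for “microdilution run”, “medium containing” for “medium with”, “were dissolved” for “were taken up”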

DU-145 = experiment: Cytotoxicity against human DU145 cells after 48 hrs by SRB assay; format: functional; settings: DU-145, 48 h
Streptococcus pneumoniae [7] = experiment: Antimicrobial activity against Streptococcus pneumoniae ATCC 6303 after 24 hrs by broth microdilution assay in presence of 25% human serum; format: functional; settings: ATCC 6303, 24 h
In short: as §1, with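 “Bacteria were tested by NCCLS” for “Bacterial NCCLS”, “microdilution” for “microdilution run”, “medium containing” for “medium with”, “were dissolved” for “were taken up”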

Rhodococcus sp. = experiment: Antimicrobial activity against Rhodococcus sp. after 24 hrs by broth microdilution assay in presence of 25% human serum; format: functional; settings: Rhodococcus sp. (in: high G+C Gram-positive bacteria)
In short: as §1, with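 “Bacteria were tested by NCCLS” for “Bacterial NCCLS”, “microdilution” for “microdilution run”, “medium containing” for “medium with”, “were dissolved” for “were taken up”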

Enterobacter cloacae [8] = experiment: Antimicrobial activity against Enterobacter cloacae ATCC 13047 at 64 ug/mL after 24 hrs by broth microdilution assay; format: functional, organism-based
Enterobacter cloacae [9] = experiment: Antimicrobial activity against Enterobacter cloacae ATCC 13047 after 24 hrs by broth microdilution assay in presence of 25% human serum; format: functional; settings: ATCC 13047, 24 h
In short: as §1, with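 “Bacteria were tested by NCCLS” for “Bacterial NCCLS”, “microdilution” for “microdilution run”, “medium containing” for “medium with”, “were dissolved” for “were taken up”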

P388 = experiment: Cytotoxicity against mouse P388 cells; format: functional; settings: read-out: ED50 (the source's name)
KM-20L2 = experiment: Cytotoxicity against human KM20L2 cells after 48 hrs by SRB assay; format: functional; settings: KM-20L2, 48 h
Cryptococcus neoformans [10] = experiment: Antimicrobial activity against Cryptococcus neoformans ATCC 90122 after 24 hrs by broth microdilution assay; format: functional; settings: ATCC 90112, 24 h, in the assay text read “ATCC 90112” for “ATCC 90122”
In short: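 Yeasts were tested by NCCLS broth microdilution. Compounds were dissolved in a small volume of sterile DMSO and diluted in the appropriate medium immediately before testing. MIC was the lowest concentration inhibiting all visible growth (optically clear). Assays were repeated on separate days.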

BXPC-3 = experiment: Cytotoxicity against human BxPC3 cells after 48 hrs by SRB assay; format: functional; settings: BXPC-3, 48 h
Micrococcus luteus [11] = experiment: Antimicrobial activity against Micrococcus luteus Presque Isle 456 after 24 hrs by broth microdilution assay in presence of 25% human serum; format: functional
In short: as §1, with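 “Bacteria were tested by NCCLS” for “Bacterial NCCLS”, “microdilution” for “microdilution run”, “medium containing” for “medium with”, “were dissolved” for “were taken up”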

Escherichia coli [12] = experiment: Antimicrobial activity against Escherichia coli ATCC 25922 after 24 hrs by broth microdilution assay in presence of 25% human serum; format: functional; settings: ATCC 25922, 24 h
In short: as §1, with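 “Bacteria were tested by NCCLS” for “Bacterial NCCLS”, “microdilution” for “microdilution run”, “medium containing” for “medium with”, “were dissolved” for “were taken up”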

[13] = tested on: Stenotrophomonas maltophilia; experiment: Antimicrobial activity against Stenotrophomonas maltophilia ATCC 13637 after 24 hrs by broth microdilution assay in presence of 25% human serum; format: functional; settings: ATCC 13637, 24 h
In short: as §1, with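 “Bacteria were tested by NCCLS” for “Bacterial NCCLS”, “microdilution” for “microdilution run”, “medium containing” for “medium with”, “were dissolved” for “were taken up”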

MCF7 = experiment: Cytotoxicity against human MCF7 cells after 48 hrs by SRB assay; format: functional; settings: MCF7, 48 h
Neisseria gonorrhoeae [14] = experiment: Antimicrobial activity against Neisseria gonorrhoeae ATCC 49226 at 64 ug/mL after 24 hrs by broth microdilution assay; format: functional; settings: ATCC 49226, 24 h
Staphylococcus aureus [15] = experiment: Antimicrobial activity against methicillin-resistant Staphylococcus aureus after 24 hrs by broth microdilution assay in presence of 25% human serum; format: functional; in short: as §1
Staphylococcus aureus [16] = experiment: Antimicrobial activity against Staphylococcus aureus ATCC 29213 after 24 hrs by broth microdilution assay; format: functional; settings: ATCC 29213, 24 h; in short: as §3
Cryptococcus neoformans [17] = experiment: Antimicrobial activity against Cryptococcus neoformans ATCC 90122 after 24 hrs by broth microdilution assay in presence of 25% human serum; format: functional; settings: ATCC 90112, 24 h, in the assay text read “ATCC 90112” for “ATCC 90122”; in short: as §2
[18] = tested on: Staphylococcus epidermidis; experiment: Antimicrobial activity against Staphylococcus epidermidis ATCC 49461 after 24 hrs by broth microdilution assay in presence of 25% human serum; format: functional; settings: ATCC 49461, 24 h
In short: as §1, with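 “Bacteria were tested by NCCLS” for “Bacterial NCCLS”, “microdilution” for “microdilution run”, “medium containing” for “medium with”, “were dissolved” for “were taken up”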

Streptococcus pneumoniae [19] = experiment: Antimicrobial activity against penicillin-resistant Streptococcus pneumoniae after 24 hrs by broth microdilution assay in presence of 25% human serum; format: functional; in short: as §1
[20] = tested on: Stenotrophomonas maltophilia; experiment: Antimicrobial activity against Stenotrophomonas maltophilia ATCC 13637 at 64 ug/mL after 24 hrs by broth microdilution assay; format: functional, organism-based
Enterococcus faecalis [21] = experiment: Antimicrobial activity against Enterococcus faecalis ATCC 29212 after 24 hrs by broth microdilution assay; format: functional; settings: ATCC 29212, 24 h; in short: as §3
Enterococcus faecium = experiment: Antimicrobial activity against vancomycin-resistant Enterococcus faecium after 24 hrs by broth microdilution assay in presence of 25% human serum; format: functional; in short: as §1
Candida albicans [22] = experiment: Antimicrobial activity against Candida albicans ATCC 90028 at 64 ug/mL after 48 hrs by broth microdilution assay; format: functional, organism-based
Streptococcus pneumoniae [23] = experiment: Antimicrobial activity against Streptococcus pneumoniae ATCC 6303 after 24 hrs by broth microdilution assay; format: functional; settings: ATCC 6303, 24 h; in short: as §3
Escherichia coli [24] = experiment: Antimicrobial activity against Escherichia coli ATCC 25922 at 64 ug/mL after 24 hrs by broth microdilution assay; format: functional, organism-based

CC(C)O[C@@H]1C[C@H]2C(C)(C)CCC[C@]2(C)c2ccc(O)c(C(C)C)c2O1 [NOOTKASTATIN 2]
MIC (Streptococcus pyogenes): > 64 µg/mL
MIC (Nakaseomyces glabratus): > 64 µg/mL
MIC (Enterococcus faecalis [1]): > 64 µg/mL
MIC (Candida albicans [2]): > 64 µg/mL
GI50 (SF-268): 2 µg/mL (≈ 5.55 µM)
MIC (Staphylococcus aureus [3]): > 64 µg/mL
MBC (Micrococcus luteus [4]): 16 µg/mL (≈ 44.4 µM)
MIC (Micrococcus luteus [4]): 1 µg/mL (≈ 2.77 µM)
MIC (Cryptococcus neoformans [5]): > 64 µg/mL
GI50 (NCI-H460): 2 µg/mL (≈ 5.55 µM)
MIC (Neisseria gonorrhoeae [6]): > 64 µg/mL
GI50 (DU-145): 2.2 µg/mL (≈ 6.1 µM)
MIC (Streptococcus pneumoniae [7]): > 64 µg/mL
MIC (Rhodococcus sp.): > 64 µg/mL
Activity (Enterobacter cloacae [8]): inactive
MIC (Enterobacter cloacae [9]): > 64 µg/mL
EC50 (P388): 5.8 µg/mL (≈ 16.1 µM)
GI50 (KM-20L2): 2.4 µg/mL (≈ 6.66 µM)
MIC (Cryptococcus neoformans [10]): 64 µg/mL (≈ 178 µM)
GI50 (BXPC-3): 1.8 µg/mL (≈ 4.99 µM)
MIC (Micrococcus luteus [11]): > 64 µg/mL
MIC (Escherichia coli [12]): > 64 µg/mL
MIC [13]: > 64 µg/mL
GI50 (MCF7): 2.3 µg/mL (≈ 6.38 µM)
MBC (Neisseria gonorrhoeae [14]): 2 µg/mL (≈ 5.55 µM)
MIC (Neisseria gonorrhoeae [14]): 2 µg/mL (≈ 5.55 µM)
MIC (Staphylococcus aureus [15]): > 64 µg/mL
MBC (Staphylococcus aureus [16]): 8 µg/mL (≈ 22.2 µM)
MIC (Staphylococcus aureus [16]): 4 µg/mL (≈ 11.1 µM)
MIC (Cryptococcus neoformans [17]): > 64 µg/mL
MIC [18]: > 64 µg/mL
MIC (Streptococcus pneumoniae [19]): > 64 µg/mL
Activity [20]: inactive
MBC (Enterococcus faecalis [21]): 32 µg/mL (≈ 88.8 µM)
MIC (Enterococcus faecalis [21]): 2 µg/mL (≈ 5.55 µM)
MIC (Enterococcus faecium): > 64 µg/mL
Activity (Candida albicans [22]): inactive
MBC (Streptococcus pneumoniae [23]): 64 µg/mL (≈ 178 µM)
MIC (Streptococcus pneumoniae [23]): 64 µg/mL (≈ 178 µM)
Activity (Escherichia coli [24]): inactive
